ChEMBL document CHEMBL4190353, “Synthesis, structure-activity relationships and preliminary mechanism of action of novel water-soluble 4-quinolone-3-carboxamides as antiproliferative agents” (Eur J Med Chem, 2017)

What was measured:
MCF7 = assay: Cytotoxicity against human MCF7 cells assessed as reduction in cell viability incubated for 24 hrs by MTT assay; assay type: functional, cell-based; settings: MCF7, 24 h
How it was run: (§1)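 Cells were kept in McCoy's 5A with 10% fetal bovine serum, streptomycin and 100 units·mL⁻¹ penicillin at 37 °C under 5% CO₂/95% air. Viability was read by MTT optical density. IC50 is the concentration that lowers optical density by 50% relative to untreated cells. Values are means with SD of at least three independent determinations.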

HeLa = assay: Cytotoxicity against human HeLa cells assessed as reduction in cell viability incubated for 24 hrs by MTT assay; assay type: functional, cell-based; how it was run: as §1
RKO = assay: Cytotoxicity against human RKO cells assessed as reduction in cell viability incubated for 24 hrs by MTT assay; assay type: functional, cell-based; how it was run: as §1
[1] = Solubility in water; assay type: physicochemical
HepG2 = assay: Cytotoxicity against human HepG2 cells assessed as reduction in cell viability incubated for 24 hrs by MTT assay; assay type: functional, cell-based; settings: HepG2, 24 h; how it was run: as §1
PC-3 = assay: Cytotoxicity against human PC3 cells assessed as reduction in cell viability incubated for 24 hrs by MTT assay; assay type: functional, cell-based; settings: PC-3, 24 h; how it was run: as §1
HCT-8 = assay: Cytotoxicity against human HCT8 cells assessed as reduction in cell viability incubated for 24 hrs by MTT assay; assay type: functional, cell-based; settings: HCT-8, 24 h; how it was run: as §1
BGC-823 = assay: Cytotoxicity against human BGC823 cells assessed as reduction in cell viability incubated for 24 hrs by MTT assay; assay type: functional, cell-based; settings: BGC-823, 24 h; how it was run: as §1
HEp-2 = assay: Cytotoxicity against human Hep2 cells assessed as reduction in cell viability incubated for 24 hrs by MTT assay; assay type: functional, cell-based; settings: HEp-2, 24 h; how it was run: as §1
HCT-116 = assay: Cytotoxicity against human HCT116 cells assessed as reduction in cell viability incubated for 24 hrs by MTT assay; assay type: functional, cell-based; settings: HCT-116, 24 h; how it was run: as §1

CCN(CC)CCNC(=O)c1cn(Cc2ccccc2)c2cc(Cl)ccc2c1=O.Cl
IC50 (MCF7): 15.8 µM
IC50 (HeLa): 5.83 µM
IC50 (RKO): 14.3 µM
solubility [1]: > 10000 µg/mL
IC50 (HepG2): 4.32 µM
IC50 (PC-3): 9.5 µM
IC50 (HCT-8): 23.1 µM
IC50 (BGC-823): 10.2 µM
IC50 (HEp-2): 7.02 µM
IC50 (HCT-116): 11.2 µM

CCN(CC)CCCNC(=O)c1cn(Cc2ccccc2)c2cc(Cl)ccc2c1=O.Cl
IC50 (MCF7): 4.54 µM
IC50 (HeLa): 4.9 µM
IC50 (RKO): 7.89 µM
solubility [1]: > 10000 µg/mL
IC50 (HepG2): 4.43 µM
IC50 (PC-3): 10.2 µM
IC50 (HCT-8): 19.5 µM
IC50 (BGC-823): 5.21 µM
IC50 (HEp-2): 4.51 µM
IC50 (HCT-116): 8.65 µM

C=CCn1cc(C(=O)NCCCN(CC)CC)c(=O)c2ccc(Cl)cc21.Cl
IC50 (MCF7): 35.5 µM
IC50 (HeLa): 19.1 µM
IC50 (RKO): 16.3 µM
solubility [1]: > 10000 µg/mL
IC50 (HepG2): 12.6 µM
IC50 (PC-3): 14.1 µM
IC50 (HCT-8): 30 µM
IC50 (BGC-823): 15.1 µM
IC50 (HEp-2): 14.5 µM
IC50 (HCT-116): 18.7 µM

C=CCn1cc(C(=O)OCC)c(=O)c2ccc(Cl)cc21
IC50 (MCF7): 49.8 µM
IC50 (HeLa): > 50 µM
IC50 (RKO): 48 µM
IC50 (HepG2): 43.8 µM
IC50 (PC-3): > 50 µM
IC50 (HCT-8): 45.2 µM
IC50 (BGC-823): > 50 µM
IC50 (HEp-2): > 50 µM
IC50 (HCT-116): > 50 µM

C=CCn1cc(C(=O)NCCN(CC)CC)c(=O)c2ccc(Cl)cc21.Cl
IC50 (MCF7): 47.9 µM
IC50 (HeLa): 38.9 µM
IC50 (RKO): 30.1 µM
solubility [1]: > 10000 µg/mL
IC50 (HepG2): 19.1 µM
IC50 (PC-3): 44.5 µM
IC50 (HCT-8): 30.2 µM
IC50 (BGC-823): 12 µM
IC50 (HEp-2): 24 µM
IC50 (HCT-116): 35.6 µM

CCN(CC)CCCNC(=O)c1c[nH]c2cc(F)ccc2c1=O.Cl
IC50 (MCF7): 36.8 µM
IC50 (HeLa): 39.4 µM
IC50 (RKO): 29.8 µM
solubility [1]: > 10000 µg/mL
IC50 (HepG2): > 50 µM
IC50 (PC-3): > 50 µM
IC50 (HCT-8): 48.5 µM
IC50 (BGC-823): 46.3 µM
IC50 (HEp-2): 45.1 µM
IC50 (HCT-116): 38.6 µM

CCN(CC)CCNC(=O)c1cn(CC)c2cc(Cl)ccc2c1=O.Cl
IC50 (MCF7): 25.1 µM
IC50 (HeLa): 13.8 µM
IC50 (RKO): 23.4 µM
solubility [1]: > 10000 µg/mL
IC50 (HepG2): 9.52 µM
IC50 (PC-3): 15.9 µM
IC50 (HCT-8): 25.1 µM
IC50 (BGC-823): 12.3 µM
IC50 (HEp-2): 42.3 µM
IC50 (HCT-116): 19.8 µM

CCN(CC)CCCNC(=O)c1c[nH]c2cc(Cl)ccc2c1=O.Cl
IC50 (MCF7): 22.4 µM
IC50 (HeLa): 22.4 µM
IC50 (RKO): 25.2 µM
solubility [1]: > 10000 µg/mL
IC50 (HepG2): 28.2 µM
IC50 (PC-3): 39.8 µM
IC50 (HCT-8): 28.8 µM
IC50 (BGC-823): 23.4 µM
IC50 (HEp-2): 25.1 µM
IC50 (HCT-116): 23.3 µM

CCN(CC)CCCNC(=O)c1cn(C)c2cc(Cl)ccc2c1=O.Cl
IC50 (MCF7): 10 µM
IC50 (HeLa): 9.5 µM
IC50 (RKO): 11.2 µM
solubility [1]: > 10000 µg/mL
IC50 (HepG2): 8.72 µM
IC50 (PC-3): 15.8 µM
IC50 (HCT-8): 22.4 µM
IC50 (BGC-823): 17.8 µM
IC50 (HEp-2): 4.51 µM
IC50 (HCT-116): 9.85 µM

CCCCn1cc(C(=O)OCC)c(=O)c2ccc(Cl)cc21
IC50 (MCF7): > 50 µM
IC50 (HeLa): > 50 µM
IC50 (RKO): 45.2 µM
IC50 (HepG2): 28.3 µM
IC50 (PC-3): 41.7 µM
IC50 (HCT-8): > 50 µM
IC50 (BGC-823): 43.6 µM
IC50 (HEp-2): 35.5 µM
IC50 (HCT-116): 39.8 µM

CCOC(=O)c1cn(C)c2cc(Cl)ccc2c1=O
IC50 (MCF7): > 50 µM
IC50 (HeLa): > 50 µM
IC50 (RKO): > 50 µM
IC50 (HepG2): 38 µM
IC50 (PC-3): > 50 µM
IC50 (HCT-8): > 50 µM
IC50 (BGC-823): 30.2 µM
IC50 (HEp-2): 25 µM
IC50 (HCT-116): > 50 µM

CCN(CC)CCCNC(=O)c1c[nH]c2cc(OC)ccc2c1=O.Cl
IC50 (MCF7): 34.7 µM
IC50 (HeLa): 39.8 µM
IC50 (RKO): 42.5 µM
solubility [1]: > 10000 µg/mL
IC50 (HepG2): 47.9 µM
IC50 (PC-3): > 50 µM
IC50 (HCT-8): 44.6 µM
IC50 (BGC-823): 40.8 µM
IC50 (HEp-2): 40.8 µM
IC50 (HCT-116): 38.9 µM

CCOC(=O)c1cn(Cc2ccccc2)c2cc(Cl)ccc2c1=O
IC50 (MCF7): 15.8 µM
IC50 (HeLa): 16.2 µM
IC50 (RKO): 16.3 µM
IC50 (HepG2): 22.4 µM
IC50 (PC-3): 27.9 µM
IC50 (HCT-8): 27.4 µM
IC50 (BGC-823): 13.8 µM
IC50 (HEp-2): 19.1 µM
IC50 (HCT-116): 21.3 µM

CCOC(=O)c1cn(CC)c2cc(Cl)ccc2c1=O
IC50 (MCF7): > 50 µM
IC50 (HeLa): > 50 µM
IC50 (RKO): > 50 µM
IC50 (HepG2): 47.9 µM
IC50 (PC-3): > 50 µM
IC50 (HCT-8): > 50 µM
IC50 (BGC-823): 40.7 µM
IC50 (HEp-2): > 50 µM
IC50 (HCT-116): > 50 µM

CCN(CC)CCCNC(=O)c1cn(CC)c2cc(Cl)ccc2c1=O.Cl
IC50 (MCF7): 14.1 µM
IC50 (HeLa): 15.1 µM
IC50 (RKO): 10.2 µM
solubility [1]: > 10000 µg/mL
IC50 (HepG2): 10.5 µM
IC50 (PC-3): 12.6 µM
IC50 (HCT-8): 16.9 µM
IC50 (BGC-823): 11.7 µM
IC50 (HEp-2): 9.82 µM
IC50 (HCT-116): 8.78 µM

CCN(CC)CCNC(=O)c1cn(C)c2cc(Cl)ccc2c1=O.Cl
IC50 (MCF7): 22.4 µM
IC50 (HeLa): 28.9 µM
IC50 (RKO): 24.6 µM
solubility [1]: > 10000 µg/mL
IC50 (HepG2): 10.2 µM
IC50 (PC-3): 31.6 µM
IC50 (HCT-8): 32.6 µM
IC50 (BGC-823): 27.6 µM
IC50 (HEp-2): 17.8 µM
IC50 (HCT-116): 15.6 µM

CCCCn1cc(C(=O)NCCN(CC)CC)c(=O)c2ccc(Cl)cc21.Cl
IC50 (MCF7): 35.5 µM
IC50 (HeLa): 21.6 µM
IC50 (RKO): 16.8 µM
solubility [1]: > 10000 µg/mL
IC50 (HepG2): 6.92 µM
IC50 (PC-3): 44.6 µM
IC50 (HCT-8): 46.8 µM
IC50 (BGC-823): 7.11 µM
IC50 (HEp-2): 22.6 µM
IC50 (HCT-116): 21 µM

CCCCn1cc(C(=O)NCCCN(CC)CC)c(=O)c2ccc(Cl)cc21.Cl
IC50 (MCF7): 12.3 µM
IC50 (HeLa): 15.4 µM
IC50 (RKO): 9.65 µM
solubility [1]: > 10000 µg/mL
IC50 (HepG2): 5.63 µM
IC50 (PC-3): 8.31 µM
IC50 (HCT-8): 28.8 µM
IC50 (BGC-823): 9.12 µM
IC50 (HEp-2): 11.2 µM
IC50 (HCT-116): 7.84 µM

CCN(CC)CCCNC(=O)c1c[nH]c2cc(Br)ccc2c1=O.Cl
IC50 (MCF7): 21.1 µM
IC50 (HeLa): > 50 µM
IC50 (RKO): 38.7 µM
solubility [1]: > 10000 µg/mL
IC50 (HepG2): 45.7 µM
IC50 (PC-3): > 50 µM
IC50 (HCT-8): > 50 µM
IC50 (BGC-823): 44.7 µM
IC50 (HEp-2): 44.7 µM
IC50 (HCT-116): 44.3 µM

Oc1ccnc2cc(Cl)ccc12
IC50 (MCF7): > 50 µM
IC50 (HeLa): > 50 µM
IC50 (RKO): > 50 µM
IC50 (HepG2): > 50 µM
IC50 (PC-3): > 50 µM
IC50 (HCT-8): > 50 µM
IC50 (BGC-823): > 50 µM
IC50 (HEp-2): > 50 µM
IC50 (HCT-116): > 50 µM

CCOC(=O)c1cn(CCCc2ccccc2)c2cc(Cl)ccc2c1=O
IC50 (MCF7): 14.1 µM
IC50 (HeLa): 14.8 µM
IC50 (RKO): 9.86 µM
IC50 (HepG2): 15.1 µM
IC50 (PC-3): 16.1 µM
IC50 (HCT-8): 17 µM
IC50 (BGC-823): 18.6 µM
IC50 (HEp-2): 7.63 µM
IC50 (HCT-116): 10.8 µM
